The record followed here is article PMC7111685 (Phytochemistry, 2015).

In general, CC50 refers to the concentration giving 50% cytotoxicity. Low readings indicate greater toxicity to the cells, high ones lower toxicity to the cells. The term EC50 denotes the concentration needed to bring the measured effect to its halfway point. Low values mean an effect from little substance, high ones a need for much substance.

The nature of data set [1]: Cytotoxicity assay. It is filed as cell-based. To be noted: African green monkey, Vero cells. The method in brief: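 Vero cells grown in DMEM with 10% FBS and penicillin/streptomycin, plated at 1 × 10^5 cells/well and grown 24 h. Exposed 48 h to various concentrations of test compound, final DMSO under 0.05% (v/v). MTT solution (2 mg/mL) added for 4 h, supernatant removed, formazan dissolved in DMSO, absorbance read at 550 nm. Viability expressed relative to control wells; CC50 by regression analysis.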

Data set [2] has as its system porcine epidemic diarrhea virus (PEDV). Kind of data set: Cytopathic effect. It is filed as cell-based. Summed up:
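Vero cells (DMEM, 10% FBS, penicillin/streptomycin) seeded at 1 × 10^5 cells/well and PBS-washed a day later. Near-confluent monolayers were inoculated with PEDV at 0.01 MOI for 2 h, then given DMEM with various concentrations of test compound. After 72 h at 37 °C, 5% CO2, MTT solution (2 mg/mL) was added for 4 h. EC50 came from regression analysis; SI = CC50/EC50.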
Background: Damage to the host cells serves as the signal in cytopathic effect assays.

The structures appear in SMILES notation.

`O=c1cnn([C@@H]2O[C@H](CO)[C@@H](O)[C@H]2O)c(=O)[nH]1` [Compound 6-Azauridine, 6-Azauridine]: it took 44.5 ± 6.11 µM to reach half-maximal cytotoxicity in data set [1] (CC50 at 48 h). Also, the response in data set [2] (Porcine epidemic diarrhea virus, Vero, 72 h) was half-maximal at 5.58 ± 0.53 µM (EC50). In data set [2] (selective index, SI = CC50/EC50), this compound came in with an SI of 7.98 ± 0.37.
